Activity calls are given as the source filed them. The rule behind the calls is not given here.
Test system: Hepatitis B virus
Assay: Suppression of viral X protein promoter activity of Hepatitis B virus in human HepA2 cells at 3 uM by luciferase reporter gene assay
Type: functional, organism-based
Conditions: not given
Method in brief: (§1)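 HepA2 cells transfected by lipofectamine 2000 with HBV S1P, S2P, core, X or enhancer I/X promoter–luciferase constructs plus β-gal vector, then held in serum-free DMEM with compound (0.9 or 3.0 µM) for 48 h. Lysate luciferase normalized to protein (Bradford) and β-gal, untreated set to one; mean ± SEM, at least three independent experiments.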

SMILES	inhibition
CC(=O)OCCN1C(=O)c2cc3ccc4c(c3c(-c3ccc5c(c3)OCO5)c2C1=O)OCO4	inactive
COc1ccc(-c2c3c(cc4ccc5c(c24)OCO5)C(=O)OC3)cc1O	inactive

Test system: Hepatitis B virus
Assay: Suppression of major viral surface promoter activity of Hepatitis B virus in human HepA2 cells at 3 uM by luciferase reporter gene assay
Type: functional, organism-based
Conditions: not given
Method in brief: as §1

SMILES	inhibition
CC(=O)OCCN1C(=O)c2cc3ccc4c(c3c(-c3ccc5c(c3)OCO5)c2C1=O)OCO4	inactive
COc1ccc(-c2c3c(cc4ccc5c(c24)OCO5)C(=O)OC3)cc1O	Active

Test system: Hepatitis B virus
Assay: Suppression of enhancer 1 promoter activity of Hepatitis B virus in human HepA2 cells at 3 uM by luciferase reporter gene assay
Type: functional, organism-based
Conditions: not given
Method in brief: as §1

SMILES	inhibition
CC(=O)OCCN1C(=O)c2cc3ccc4c(c3c(-c3ccc5c(c3)OCO5)c2C1=O)OCO4	inactive
COc1ccc(-c2c3c(cc4ccc5c(c24)OCO5)C(=O)OC3)cc1O	Active

Test system: Hepatitis B virus
Assay: Suppression of viral core protein promoter activity of Hepatitis B virus in human HepA2 cells at 3 uM by luciferase reporter gene assay
Type: functional, organism-based
Conditions: not given
Method in brief: as §1

SMILES	inhibition
CC(=O)OCCN1C(=O)c2cc3ccc4c(c3c(-c3ccc5c(c3)OCO5)c2C1=O)OCO4	inactive
COc1ccc(-c2c3c(cc4ccc5c(c24)OCO5)C(=O)OC3)cc1O	Active

Test system: not listed separately
Assay: Cytotoxicity against human HepA2 cells after 48 hrs by MTT assay
Type: cell-based
Conditions: not given
Method in brief: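 HepA2 cells seeded in 96-well plates in DMEM and treated with various concentrations of compound for 2 days; cell number measured by MTT; CC50 taken as concentration giving cell growth at 50% of untreated cells.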

SMILES	CC50 at 48 h [µM]
COc1cc(-c2c3c(cc4ccc5c(c24)OCO5)C(=O)OC3=O)ccc1OCc1ccccc1	11.7
O=C1OCc2cc3ccc4c(c3c(-c3ccc5c(c3)OCO5)c21)OCO4	> 12.5
COC(=O)c1c(C(=O)O)c(OC)c2ccc3c(c2c1-c1ccc2c(c1)OCO2)OCO3	7.87
CC(=O)OCCN1C(=O)c2cc3ccc4c(c3c(-c3ccc5c(c3)OCO5)c2C1=O)OCO4	> 12.5
COc1cc(-c2c3c(cc4ccc5c(c24)OCO5)C(=O)OC3)ccc1OCc1ccccc1	> 12.5
O=C(O)c1cc2ccc3c(c2c(-c2ccc4c(c2)OCO4)c1CO)OCO3	> 12.5
COC(=O)c1c(C(=O)OC)c(-c2ccc3c(c2)OCO3)c2c3c(ccc2c1O)OCO3	7.04
O=C1OCc2c1cc1ccc3c(c1c2-c1ccc(O)c(O)c1)OCO3	7.01
N#Cc1cc2c(c3c(-c4cc5c(cc4Br)OCO5)c4c(cc13)C(=O)OC4)OCO2	> 12.5
CC(=O)OCc1cc2ccc3c(c2c(-c2ccc4c(c2)OCO4)c1C=O)OCO3	4.69
O=C1OC(=O)c2c1cc1ccc3c(c1c2-c1ccc(OCc2ccccc2)c(OCc2ccccc2)c1)OCO3	> 12.5
CC(=O)OCc1cc2ccc3c(c2c(-c2ccc4c(c2)OCO4)c1COC(C)=O)OCO3	6.91
COC(=O)c1c(C(=O)OC)c(-c2ccc3c(c2)OCO3)c2c3c(ccc2c1OC)OCO3	8.93
COc1ccc(-c2c3c(cc4ccc5c(c24)OCO5)C(=O)OC3=O)cc1OCc1ccccc1	> 12.5
O=C1OCc2c1cc1ccc3c(c1c2-c1ccc(OCc2ccccc2)c(OCc2ccccc2)c1)OCO3	> 12.5
CC(=O)OCc1cc2ccc3c(c2c(-c2ccc4c(c2)OCO4)c1CO)OCO3	> 12.5
O=C1OCc2c1cc1ccc3c(c1c2-c1ccc(OC(F)(F)F)cc1)OCO3	> 12.5
O=Cc1cc2ccc3c(c2c(-c2ccc4c(c2)OCO4)c1C=O)OCO3	5.31
COc1ccc(-c2c3c(cc4ccc5c(c24)OCO5)C(=O)OC3)cc1O	10.1

Test system: Hepatitis B virus
Assay: Antiviral activity against Hepatitis B virus ayw in human 1.3ES2 cells stably transfected with 1.3 fold wild type HBV ayw strain genome cells assessed as reduction of large HbsAg mRNA level after 2 days by Northern blot
Type: functional, organism-based
Conditions: not given
Method in brief: (§2)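 1.3ES2 cells (HepG2 with 1.3 copies of HBV genome integrated) grown in DMEM with 10% fetal calf serum to confluence in 100 mm dishes, then switched to serum-free DMEM with compound (0, 1.5, 3.0, 9.0 µM) for 48 h. Total RNA Northern-hybridized with HBV DNA probe; 3.5-kb and 2.4/2.1-kb transcripts read, GAPDH mRNA as internal marker; representative of three independent experiments.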

SMILES	inhibition
COc1ccc(-c2c3c(cc4ccc5c(c24)OCO5)C(=O)OC3)cc1O	Dose-dependent effect

Test system: Hepatitis B virus
Assay: Suppression of large viral surface antigen promoter activity of Hepatitis B virus in human HepA2 cells at 3 uM by luciferase reporter gene assay
Type: functional, organism-based
Conditions: not given
Method in brief: as §1

SMILES	inhibition
CC(=O)OCCN1C(=O)c2cc3ccc4c(c3c(-c3ccc5c(c3)OCO5)c2C1=O)OCO4	inactive
COc1ccc(-c2c3c(cc4ccc5c(c24)OCO5)C(=O)OC3)cc1O	Active

Test system: Hepatitis B virus
Assay: Antiviral activity against Hepatitis B virus ayw in human 1.3ES2 cells stably transfected with 1.3 fold wild type HBV ayw strain genome cells assessed as reduction of viral core protein level after 2 days by Western blot
Type: functional, organism-based
Conditions: not given
Method in brief: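 1.3ES2 cells in 100 mm dishes treated with compound (0, 1.5, 3.0, 9.0 µM) in serum-free DMEM for 48 h; total cell lysates resolved by SDS-PAGE and immunoblotted with mouse anti-HBV core antibody.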

SMILES	inhibition
COc1ccc(-c2c3c(cc4ccc5c(c24)OCO5)C(=O)OC3)cc1O	Dose-dependent effect

Test system: Hepatitis B virus
Assay: Antiviral activity against Hepatitis B virus ayw in human 1.3ES2 cells stably transfected with 1.3 fold wild type HBV ayw strain genome cells assessed as reduction of viral pregenomic RNA level after 2 days by Northern blot
Type: functional, organism-based
Conditions: not given
Method in brief: as §2

SMILES	inhibition
CC(=O)OCCN1C(=O)c2cc3ccc4c(c3c(-c3ccc5c(c3)OCO5)c2C1=O)OCO4	inactive

Test system: Hepatitis B virus
Assay: Antiviral activity against Hepatitis B virus in human HepA2 cells assessed as reduction of HBeAg secretion after 48 hrs by ELISA
Type: functional, organism-based
Conditions: HepA2, 48 h
Method in brief: (§3)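 HepA2 cells (HepG2 carrying tandem-repeat full-length HBV DNA) seeded at 8 × 10⁴ cells/well in DMEM with 10% fetal calf serum, attached overnight, washed twice with PBS pH 7.0, then exposed to various concentrations in serum-free DMEM for 48 h. Secreted HBsAg and HBeAg in medium measured by enzyme immunoassay; EC50 as concentration giving 50% of untreated level; mean ± SD, n = 3.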

SMILES	EC50 [µM]
COc1ccc(-c2c3c(cc4ccc5c(c24)OCO5)C(=O)OC3)cc1O	0.14

Test system: Hepatitis B virus
Assay: Antiviral activity against Hepatitis B virus ayw in human 1.3ES2 cells stably transfected with 1.3 fold wild type HBV ayw strain genome cells assessed as reduction of HbeAg mRNA level after 2 days by Northern blot
Type: functional, organism-based
Conditions: not given
Method in brief: as §2

SMILES	inhibition
COc1ccc(-c2c3c(cc4ccc5c(c24)OCO5)C(=O)OC3)cc1O	Dose-dependent effect

Test system: Hepatitis B virus
Assay: Antiviral activity against Hepatitis B virus ayw in human 1.3ES2 cells stably transfected with 1.3 fold wild type HBV ayw strain genome cells assessed as reduction of major HbsAg mRNA level after 2 days by Northern blot
Type: functional, organism-based
Conditions: not given
Method in brief: as §2

SMILES	inhibition
CC(=O)OCCN1C(=O)c2cc3ccc4c(c3c(-c3ccc5c(c3)OCO5)c2C1=O)OCO4	inactive

Test system: Hepatitis B virus
Assay: Antiviral activity against Hepatitis B virus ayw in human 1.3ES2 cells stably transfected with 1.3 fold wild type HBV ayw strain genome cells assessed as reduction of viral DNA level after 6 days by RT-PCR
Type: functional, organism-based
Conditions: not given

SMILES	inhibition
CC(=O)OCCN1C(=O)c2cc3ccc4c(c3c(-c3ccc5c(c3)OCO5)c2C1=O)OCO4	inactive
COc1ccc(-c2c3c(cc4ccc5c(c24)OCO5)C(=O)OC3)cc1O	Dose-dependent effect

Test system: Hepatitis B virus
Assay: Antiviral activity against Hepatitis B virus in human HepA2 cells assessed as reduction of HBsAg secretion after 48 hrs by ELISA
Type: functional, organism-based
Conditions: HepA2, 48 h
Method in brief: as §3

SMILES	EC50 [µM]
COc1ccc(-c2c3c(cc4ccc5c(c24)OCO5)C(=O)OC3)cc1O	0.06

Test system: Hepatitis B virus
Assay: Antiviral activity against Hepatitis B virus in human HepA2 cells assessed as reduction of HBsAg secretion after 48 hrs by enzyme immunoassay
Type: functional, organism-based
Conditions: Hepatitis B virus, HepA2, 48 h; read-out: EC50
Method in brief: as §3

SMILES	EC50 [µM]
COc1cc(-c2c3c(cc4ccc5c(c24)OCO5)C(=O)OC3=O)ccc1OCc1ccccc1	> 12.5
O=C1OCc2cc3ccc4c(c3c(-c3ccc5c(c3)OCO5)c21)OCO4	2.18
COC(=O)c1c(C(=O)O)c(OC)c2ccc3c(c2c1-c1ccc2c(c1)OCO2)OCO3	> 12.5
CC(=O)OCCN1C(=O)c2cc3ccc4c(c3c(-c3ccc5c(c3)OCO5)c2C1=O)OCO4	> 12.5
COc1cc(-c2c3c(cc4ccc5c(c24)OCO5)C(=O)OC3)ccc1OCc1ccccc1	> 12.5
O=C(O)c1cc2ccc3c(c2c(-c2ccc4c(c2)OCO4)c1CO)OCO3	0.89
COC(=O)c1c(C(=O)OC)c(-c2ccc3c(c2)OCO3)c2c3c(ccc2c1O)OCO3	> 12.5
O=C1OCc2c1cc1ccc3c(c1c2-c1ccc(O)c(O)c1)OCO3	3.06
N#Cc1cc2c(c3c(-c4cc5c(cc4Br)OCO5)c4c(cc13)C(=O)OC4)OCO2	> 12.5
CC(=O)OCc1cc2ccc3c(c2c(-c2ccc4c(c2)OCO4)c1C=O)OCO3	> 12.5
O=C1OC(=O)c2c1cc1ccc3c(c1c2-c1ccc(OCc2ccccc2)c(OCc2ccccc2)c1)OCO3	> 12.5
CC(=O)OCc1cc2ccc3c(c2c(-c2ccc4c(c2)OCO4)c1COC(C)=O)OCO3	1.22
COC(=O)c1c(C(=O)OC)c(-c2ccc3c(c2)OCO3)c2c3c(ccc2c1OC)OCO3	> 12.5
COc1ccc(-c2c3c(cc4ccc5c(c24)OCO5)C(=O)OC3=O)cc1OCc1ccccc1	> 12.5
O=C1OCc2c1cc1ccc3c(c1c2-c1ccc(OCc2ccccc2)c(OCc2ccccc2)c1)OCO3	> 12.5
CC(=O)OCc1cc2ccc3c(c2c(-c2ccc4c(c2)OCO4)c1CO)OCO3	0.42
O=C1OCc2c1cc1ccc3c(c1c2-c1ccc(OC(F)(F)F)cc1)OCO3	> 12.5
O=Cc1cc2ccc3c(c2c(-c2ccc4c(c2)OCO4)c1C=O)OCO3	2.39
COc1ccc(-c2c3c(cc4ccc5c(c24)OCO5)C(=O)OC3)cc1O	0.14

Test system: not listed separately
Assay: Cytotoxicity against human HepA2 cells assessed as effect on cell proliferation after 48 hrs by WST1 dye reduction assay
Type: cell-based
Conditions: hepa2, 48 h
Method in brief: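 HepA2 cells treated alongside the antigen assay in serum-free DMEM for 48 h after PBS wash; WST-1 added for 0.5 h and formazan formation used to estimate viable cells per well; mean ± SD, n = 3.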

SMILES	Activity
COc1ccc(-c2c3c(cc4ccc5c(c24)OCO5)C(=O)OC3)cc1O	Non-toxic

Test system: Hepatitis B virus
Assay: Antiviral activity against Hepatitis B virus ayw in human M33 cells containing Lamivudine resistant HBV genome with DNA polymerase L515M/M539V mutation genome cells assessed as reduction of viral DNA level after 6 days by RT-PCR
Type: functional, organism-based
Conditions: not given
Method in brief: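 M33 cells (HepG2 carrying HBV with the L515M/M539V polymerase double mutation) were maintained in DMEM with 10% FCS at 37 °C under 5% CO₂. Cells were seeded at 5 × 10⁶ per 100 mm dish and treated with graded drug concentrations in serum-free DMEM. Viral DNA was extracted from the medium and quantified by real-time PCR against an HBV plasmid standard curve (10³–10⁷ copies), reported as mean, SD, n = 3.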

SMILES	inhibition
CC(=O)OCCN1C(=O)c2cc3ccc4c(c3c(-c3ccc5c(c3)OCO5)c2C1=O)OCO4	inactive
COc1ccc(-c2c3c(cc4ccc5c(c24)OCO5)C(=O)OC3)cc1O	Dose-dependent effect

Source: ChEMBL document CHEMBL1156837, “Synthesis and the biological evaluation of arylnaphthalene lignans as anti-hepatitis B virus agents” (Bioorg Med Chem, 2010)
